Assay results published in PubChem BioAssay AID489031 (Sanford-Burnham Center for Chemical Genomics, 2010).
About 1,000 (0.3%) of roughly 330,000 compounds were called active.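 The calls were made as follows: active = activity change at or below -40% at 20 µM; inactive = the rest.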 Only a selection was taken, and actives are over-represented in it overall.

Molecular target: Apoptotic protease-activating factor 1 (Homo sapiens) (UniProt O14727)
Test: activators of human Apaf-1 apoptosome, primary screen, biochemical, DEVD-Rh110 fluorescence, uHTS (AID 489031)
Settings: Apaf-1 apoptosome caspase-3 activation, at 20 µM, hits give low values
Method in brief: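 System: Reconstituted apoptosome of Apaf-1, cytochrome c, caspase-9, procaspase-3 | Reagent: dATP, cytochrome c, and (Z-DEVD)2-Rh110 caspase-3 substrate | Times: 30 min compound preincubation and 50 min reaction, both room temperature | Detection: Caspase-3-released Rh110 fluorescence, 540 nm emission, 480 nm excitation | Measure: Caspase-3 activity via Apaf-1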

Apoptotic protease-activating factor 1 (Homo sapiens), sequence (O14727 whole entry, looked up): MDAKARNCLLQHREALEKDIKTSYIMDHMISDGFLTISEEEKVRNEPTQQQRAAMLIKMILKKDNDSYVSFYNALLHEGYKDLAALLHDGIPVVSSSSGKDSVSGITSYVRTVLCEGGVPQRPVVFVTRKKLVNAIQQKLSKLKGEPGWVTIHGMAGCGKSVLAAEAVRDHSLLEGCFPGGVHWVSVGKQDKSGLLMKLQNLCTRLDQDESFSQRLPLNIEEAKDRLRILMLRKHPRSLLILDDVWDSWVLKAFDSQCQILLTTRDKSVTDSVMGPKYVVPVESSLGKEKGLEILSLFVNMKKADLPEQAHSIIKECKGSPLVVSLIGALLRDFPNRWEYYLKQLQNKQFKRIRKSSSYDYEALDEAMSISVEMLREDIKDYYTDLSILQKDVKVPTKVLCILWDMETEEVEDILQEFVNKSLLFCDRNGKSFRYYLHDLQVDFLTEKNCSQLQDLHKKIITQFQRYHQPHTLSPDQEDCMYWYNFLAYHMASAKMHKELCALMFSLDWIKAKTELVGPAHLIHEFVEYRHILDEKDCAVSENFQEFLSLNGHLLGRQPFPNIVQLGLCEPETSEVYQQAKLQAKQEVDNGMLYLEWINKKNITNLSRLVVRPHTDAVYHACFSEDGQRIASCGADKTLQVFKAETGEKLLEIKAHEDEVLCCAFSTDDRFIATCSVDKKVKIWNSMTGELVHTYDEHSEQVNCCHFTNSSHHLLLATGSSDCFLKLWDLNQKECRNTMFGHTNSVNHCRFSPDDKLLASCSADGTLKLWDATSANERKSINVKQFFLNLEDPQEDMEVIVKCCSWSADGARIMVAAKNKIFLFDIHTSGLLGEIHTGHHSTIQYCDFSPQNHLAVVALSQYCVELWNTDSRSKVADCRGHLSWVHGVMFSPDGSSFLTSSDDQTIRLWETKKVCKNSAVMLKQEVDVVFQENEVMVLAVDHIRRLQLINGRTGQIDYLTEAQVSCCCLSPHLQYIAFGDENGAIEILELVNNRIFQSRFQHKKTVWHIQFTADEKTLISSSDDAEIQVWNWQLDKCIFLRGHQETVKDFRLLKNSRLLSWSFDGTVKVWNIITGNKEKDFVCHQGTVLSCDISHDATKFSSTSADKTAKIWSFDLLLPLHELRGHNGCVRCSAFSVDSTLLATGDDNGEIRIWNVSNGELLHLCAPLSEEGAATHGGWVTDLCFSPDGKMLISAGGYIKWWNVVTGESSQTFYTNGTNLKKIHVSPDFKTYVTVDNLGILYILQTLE

Activity change, negative = activation, active:
COc1ccc2c(c1)CCNC2Cc1ccc(OC)c(O)c1 (stereo not drawn) -42.7%
COC(=O)C(C)N(C#N)c1nc(C)nc(C)n1 (stereo not drawn) -363%
COc1ccc(C2c3ccc(O)cc3Oc3ncn(CCCO)c(=N)c32)cc1OC (stereo not drawn) -43.4%
Cc1cc(NC(=O)c2cccc(N3C(=O)CCC3=O)c2)no1 -110%
Nc1cc(C(F)(F)F)ccc1N1CCOCC1 -185%
O=[N+]([O-])c1ccc2nc(-c3ccccn3)[nH]c2c1 -143%
CC(C)N1CCC(NC(=O)Nc2ccccc2)CC1 -331%
COc1cccc(C(=O)Nc2ccc(N3CCCC3)cc2)c1 -89.7%
CCOCCCNC(=O)c1c[nH]c2cc(C)ccc2c1=O -152%
O=C(Nc1cccc(-c2nc3ccccc3[nH]2)c1)c1ccc(C(=O)Nc2cccc(-c3nc4ccccc4[nH]3)c2)cc1 -44%
COc1cc(C(=O)NCc2nnc(SCC(=O)Nc3nc4ccc(C)cc4s3)o2)cc(OC)c1OC -87.4%
O=C(Nc1ccccc1F)c1ccccc1-c1ccccc1 -42.2%
CN(C)S(=O)(=O)c1ccc(C(=O)NCCN=C2NS(=O)(=O)c3ccccc32)cc1 -486%
CC(C)OCCCNC(=S)N1CCC(C(=O)c2ccc3c(c2)OCCO3)CC1 -164%
O=C(CCc1ccccc1)NNC(=O)c1ccc(Br)cc1 -96.1%
O=C(CSc1ccc(-c2ccc(-n3cccn3)cc2)nn1)Nc1ccc([N+](=O)[O-])cc1 -70.1%
O=C(CN1C(=O)C2C3C=CC(C3)C2C1=O)NCCc1ccccc1Cl (stereo not drawn) -99.8%
CC(=O)CCC(=O)c1ccc2ccccc2c1 -178%

Activity change, negative = activation, inactive:
Cc1ccc(S(=O)(=O)N2CCN(C(=O)c3ccccc3-c3nc4ccccc4s3)CC2)c(C)c1 40.3%
CCCCCCCCCCOC(=O)Cn1c(COc2cccc(OC)c2)[n+](C)c2ccccc21 65.3%
Oc1c(C=Nc2cccc3nsnc23)ccc2ccccc12 95.8%
OC(CNCC1CCCO1)Cn1c2ccc(Br)cc2c2cc(Br)ccc21 (stereo not drawn) 43.4%
Cc1[nH]n(-c2ccccc2)c(=O)c1/C=N/NC(=O)c1ccoc1C 61.5%
COc1ccccc1C1C(C#N)=C(N)Oc2c1c(-c1ccccc1)nn2-c1ccccc1 (stereo not drawn) 42.2%
O=C1Nc2ccc([N+](=O)[O-])cc2C1=Nc1cccc(CO)c1 41.2%
Cc1ccc2nc(N3CCN(C(=O)c4ccco4)CC3)sc2c1 41.9%
COc1ccc(/C=C2/C(=O)N(c3ccccc3)N=C2C)c(OC)c1 80.1%
CCOc1c(Br)cc(/C=C2\C(=O)N(CCC#N)N=C2C)cc1OC 75.9%
C#CCOCCOCCOCCNc1nc(N2CCN(C(=O)CCCCCCCCCCNC(=O)[C@H](CCCCN)n3cc(C)nn3)CC2)nc(N2CCN(C(=O)CCCCCCCCCCNC(=O)[C@H](CO)n3cc(CCCSC)nn3)CC2)n1 59.7%
Cc1ccc2c(c1)C1CN(C)CCC1N2S(=O)(=O)c1ccc(Oc2ccc([N+](=O)[O-])cc2)cc1 (stereo not drawn) 59.9%
NC(N)=NCCCc1cn(CC(=O)N2CCNCC2)nn1 40.2%
N#Cc1c(N2CCCCC2)nc(N)c2c(N)nc(SCC(=O)O)cc12 96%
CCCCNC(=O)C(C)N(CCN(C)C)C(=O)CCCN1C(=O)NC(c2ccc(Cl)cc2)C(C(=O)OCc2ccccc2)=C1C (stereo not drawn) 57.1%
CCc1ccc(CNC(=O)C2CCN(c3nnc(C)c4c(C)n(-c5ccc(C)cc5)nc34)CC2)cc1 42.3%
COc1cccc(-c2sc3ccc(OC)cc3c2-c2ccc(OCCN3CCCCC3)cc2)c1 61.8%
Cc1[nH][nH]c(=O)c1C(c1ccc(-c2ccc(Cl)cc2)o1)c1c(C)[nH][nH]c1=O 85.8%
C=CCn1c(N)c(C(=O)OCC(C)C)c2nc3ccccc3nc21 54.1%
c1ccc2c(CCN3CCNC[C@H]3Cc3cccc4ccccc34)cccc2c1 67%
Oc1ccc(N=Cc2c(O)ccc3ccccc23)cc1 87.2%
Oc1ccc(N=Cc2sc3ccccc3c2Cl)cc1 64.8%
CCCCCCc1cc2cc(-c3nnc(-c4ccccc4)o3)c(=O)oc2cc1O 67.8%
c1ccc(C[C@H]2CNCCN2CCC23CC4CC(CC(C4)C2)C3)cc1 47.5%
C/C(=N\NC(=O)CNc1cccc2ccccc12)c1ccc(Br)s1 90.2%
CC(=O)N=c1ncn(CC(COC(C)=O)OC(C)=O)c2nc[nH]c12 (stereo not drawn) 74.2%
O=C(N/N=C\c1cccnc1)c1cc(-c2ccccc2)nc2c(Cl)cccc12 40.1%
Cc1oc2c(c1C(=O)N1CCOCC1)C(=O)c1ccccc1C2=O 65.9%
CCOC(=O)N1CCC(NC(=O)C(C)n2c3ccccc3c3cnn(C)c(=O)c32)CC1 (stereo not drawn) 44.6%
Cc1ccc(S(=O)(=O)C(C#N)c2nc3ccccc3nc2N2CCCC2)cc1C (stereo not drawn) 60%
CCN(CC)CCOc1ccc2c(c1)C(=NNC(=O)c1ccccn1)c1cc(OCCN(CC)CC)ccc1-2 52.5%
CC1=NN(c2ccc(Cl)c(C(=O)O)c2)C(=O)/C1=C/c1ccc(-c2ccccc2[N+](=O)[O-])o1 42.9%
Nc1ccc2nn(-c3ccc(Cl)cc3)nc2c1 83.8%
CC(NC(=O)c1ccccc1SCC(=O)N1CCCC1)c1ccccc1 (stereo not drawn) 41.6%
C#C[C@]1(O)CC[C@H]2[C@@H]3CCC4=CC(=O)CC[C@@H]4[C@H]3CC[C@@]21CC 1.24%
